Tests used:
K562 = assay: Cytotoxicity against human imitinib-resistant K562 cells by MTT assay; assay type: functional, cell-based
Method in brief: (§1)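 Cells grown in RPMI 1640 with 1% glutamine, 1% penicillin/streptomycin and 10% fetal calf serum, then exposed to the sesquiterpenes. Viability was read by MTT. Bone marrow came from three healthy volunteers who gave informed consent. Camptothecin was the positive control for Raji.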

Raji = assay: Cytotoxicity against human Raji cells by MTT assay; assay type: functional, cell-based; method in brief: as §1
[1] = Cytotoxicity against mouse dasatinib-resistant DA1-3b cells carrying pCDNA3-p210BCR/ABL plasmid by MTT assay; assay type: functional, cell-based; method in brief: as §1
[2] = Cytotoxicity against human bone marrow cells by MTT assay; assay type: cell-based; conditions: Bone marrow cell; method in brief: as §1
[3] = Homo sapiens, K562, read-out: IC50
[4] = Mus musculus, DA1-3b, read-out: IC50

C/C1=C\[C@H](OC(=O)c2ccc(O)cc2)[C@H](C(C)C)CC/C(C)=C/CC1 showed an IC50 (K562; [3]) of 25.3 µM, an IC50 (Raji) of 20.9 µM and an IC50 [1, 4] of 24.7 µM. The IC50 [2] was over 50 µM.

For COc1cc(C(=O)O[C@H]2/C=C(\C)CC/C=C(\C)CC[C@H]2C(C)C)ccc1O, the IC50 (K562; k562) was “Not Active” and the IC50 ([1]; da1-3b) was “Not Active”.

For CC[C@@]1(O)C(=O)OCc2c1cc1n(c2=O)Cc2cc3ccccc3nc2-1 [CAMPTOTHECIN], the IC50 (K562; [3]) was 0.002 µM, the IC50 (Raji) was 1 µM and the IC50 [1, 4] was 0.03 µM.

Compound C/C1=C/[C@H](O)C(C)(C)CCC/C(C)=C/C[C@H]1OC(=O)c1ccc(O)cc1 [JUNIFERDIN] has an IC50 (K562; [3]) of over 50 µM and an IC50 [1, 4] of 23.7 µM.

CC(=O)O[C@H]1/C=C(/C)[C@H](OC(=O)c2ccc(O)cc2)C/C=C(\C)CCCC1(C)C [JUNIFERININ] showed an IC50 (K562; [3]) of 33 µM, an IC50 (Raji) of 13 µM and an IC50 [1, 4] of 18.6 µM. The IC50 [2] was 30.7 µM.

COc1cc(C(=O)O[C@@H]2C/C=C(\C)CCCC(C)(C)[C@@H](O)/C=C\2C)ccc1O [JUNIFERIN] gave an IC50 (K562; [3]) of over 50 µM and an IC50 [1, 4] of 29 µM.

With C/C=C(/C)C(=O)O[C@@H]1C/C=C(\C)CCCC(C)(C)[C@@H](O)/C=C\1C [LYCIFERIN A] the IC50 (K562; k562) was “Not Active” and the IC50 ([1]; da1-3b) was “Not Active”.

Work on C/C=C(/C)C(=O)O[C@@H]1C/C=C(\C)CCCC(C)(C)[C@@H](OC(C)=O)/C=C\1C [LYCIFERIN B] yielded an IC50 (K562; [3]) of over 50 µM and an IC50 [1, 4] of 45 µM.

For C/C1=C/[C@H](O)C(C)(C)CCC/C(C)=C/C[C@H]1OC(=O)c1ccccc1 [LYCIFERIN C], the IC50 (K562; k562) was “Not Active” and the IC50 ([1]; da1-3b) was “Not Active”.

Work on CC(=O)O[C@H]1/C=C(/C)[C@H](OC(=O)c2ccccc2)C/C=C(\C)CCCC1(C)C [LYCIFERIN D] yielded an IC50 (K562; [3]) of over 50 µM and an IC50 [1, 4] of 45 µM.

Work on COc1cc(C(=O)O[C@@H]2C/C=C(\C)CCCC(C)(C)[C@@H](OC(C)=O)/C=C\2C)ccc1O [LYCIFERIN E] yielded an IC50 (K562; [3]) of 41.5 µM and an IC50 [1, 4] of 20.1 µM.

With C=C1/C=C/C(C)(C)[C@H](OC(=O)c2ccc(O)c(OC)c2)CC/C(C)=C/CC1 [VANILLOYL FERVANOL] the IC50 (K562; k562) was “Not Active” and the IC50 ([1]; da1-3b) was “Not Active”.

From ChEMBL document CHEMBL1157097, “Humulane and germacrane sesquiterpenes from Ferula lycia” (J Nat Prod, 2010)
